ChEMBL document CHEMBL1151724, “Sesquiterpene lactones from Gonospermum gomerae and G. fruticosum and their cytotoxic activities” (J Nat Prod, 2008)
Activity calls are given as the source filed them. No cut-off for these calls is given here.

These molecules were tested on HL-60 (assay: Effect on cell death in human HL-60 cells assessed as induction of procaspase 7 cleavage at 30 uM). Details: not given.
Assay type: functional, cell-based
Summary of the method: (§1)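 HL-60 cells (1 × 10^6) treated in RPMI 1640, lysed in Tris-HCl pH 6.8 with 2% SDS and boiled. Lysates run on 12% SDS-PAGE, transferred to PVDF and probed with anti-caspase-3, -6 or -7 antibodies, then HRP secondary. Bands detected by chemiluminescence; loading checked by Ponceau S staining. One representative blot of three.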

Row | Structure (SMILES) | Activity
1 | C=C1C(=O)O[C@H]2C[C@@]3(C)[C@H](OC(C)=O)CC[C@@](C)(O)[C@H]3[C@@H](OC(C)=O)[C@H]12 | Active
2 | C=C1CC[C@@H](OC(C)=O)[C@]2(C)C[C@H](OC(C)=O)[C@H]3C(=C)C(=O)O[C@@H]3C12 (some centres not stated) | Active

The molecules below were run on HL-60 (assay: Induction of apoptosis in human HL-60 cells at 30 uM after 48 hrs by flow cytometry). Details: not given.
Assay type: functional
Summary of the method: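 HL-60 cells exposed to 30 µM for 48 h. Hypodiploid (apoptotic) fraction quantified by flow cytometry; average ± SE of triplicate determinations from a representative experiment.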

Row | Structure (SMILES) | Activity [%]
3 | C=C1C(=O)O[C@H]2C[C@@]3(C)[C@H](OC(C)=O)CC[C@@](C)(O)[C@H]3[C@@H](OC(C)=O)[C@H]12 | 12
4 | C=C1CC[C@@H](OC(C)=O)[C@]2(C)C[C@H](OC(C)=O)[C@H]3C(=C)C(=O)O[C@@H]3C12 (some centres not stated) | 30

The molecules below were run on HL-60 (assay: Cell cycle arrest in human HL-60 cells assessed as accumulation at G0/G1 phase at 30 uM after 48 hrs by flow cytometry). Details: not given.
Assay type: functional
Summary of the method: (§2)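 Cells grown in RPMI 1640 with 10% heat-inactivated FBS at 37 °C, 5% CO2, exposed to 30 µM for 48 h. Washed in ice-cold PBS, fixed in 75% ethanol at -20 °C for 1 h, then stained with 50 µg/mL propidium iodide plus 100 µg/mL RNase A for 1 h at 37 °C in the dark. Phase distribution read by flow cytometry; mean ± SEM of two experiments.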

Row | Structure (SMILES) | Activity [%]
5 | C=C1C(=O)O[C@H]2C[C@@]3(C)[C@H](OC(C)=O)CC[C@@](C)(O)[C@H]3[C@@H](OC(C)=O)[C@H]12 | 39.3
6 | COc1cc([C@@H]2c3cc4c(cc3[C@@H](O[C@@H]3O[C@@H]5CO[C@@H](C)O[C@H]5[C@H](O)[C@H]3O)[C@H]3COC(=O)[C@H]23)OCO4)cc(OC)c1O [ETOPOSIDE] | 29.4
7 | C=C1CC[C@@H](OC(C)=O)[C@]2(C)C[C@H](OC(C)=O)[C@H]3C(=C)C(=O)O[C@@H]3C12 (some centres not stated) | 26.8

The molecules below were run on SK-MEL-1 (assay: Induction of apoptosis in human SK-MEL-1 cells assessed as apoptotic bodies at 30 uM after 24 hrs by fluorescence microscopy). Details: not given.
Assay type: functional, cell-based
Summary of the method: (§3)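 HL-60 or SK-MEL-1 cells exposed to 30 µM, then DNA-stained with Hoechst 33258 (bisbenzimide). Chromatin condensation, fragmentation and apoptotic bodies assessed by fluorescence microscopy.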

Row | Structure (SMILES) | Activity
8 | C=C1C(=O)O[C@H]2C[C@@]3(C)[C@H](OC(C)=O)CC[C@@](C)(O)[C@H]3[C@@H](OC(C)=O)[C@H]12 | Active
9 | C=C1CC[C@@H](OC(C)=O)[C@]2(C)C[C@H](OC(C)=O)[C@H]3C(=C)C(=O)O[C@@H]3C12 (some centres not stated) | Active

What follows are molecules tested on HL-60 (assay: Induction of apoptosis in human HL-60 cells assessed as internucleosomal DNA fragmentation at 30 uM after 24 hrs by ethidium bromide assay). Details: not given.
Assay type: functional, cell-based
Summary of the method: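 HL-60 cells exposed to 30 µM for 24 h. Total cellular DNA isolated, electrophoresed on 2% agarose, stained with ethidium bromide and inspected under UV for internucleosomal laddering.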

Row | Structure (SMILES) | Activity
10 | C=C1C(=O)O[C@H]2C[C@@]3(C)[C@H](OC(C)=O)CC[C@@](C)(O)[C@H]3[C@@H](OC(C)=O)[C@H]12 | Active
11 | C=C1CC[C@@H](OC(C)=O)[C@]2(C)C[C@H](OC(C)=O)[C@H]3C(=C)C(=O)O[C@@H]3C12 (some centres not stated) | Active

These molecules were tested on HL-60 (assay: Induction of apoptosis in human HL-60 cells assessed as apoptotic bodies at 30 uM after 24 hrs by fluorescence microscopy). Details: not given.
Assay type: functional, cell-based
Summary of the method: as §3

Row | Structure (SMILES) | Activity
12 | C=C1C(=O)O[C@H]2C[C@@]3(C)[C@H](OC(C)=O)CC[C@@](C)(O)[C@H]3[C@@H](OC(C)=O)[C@H]12 | Active
13 | C=C1CC[C@@H](OC(C)=O)[C@]2(C)C[C@H](OC(C)=O)[C@H]3C(=C)C(=O)O[C@@H]3C12 (some centres not stated) | Active

The molecules below were run on HL-60 (assay: Cell cycle arrest in human HL-60 cells assessed as accumulation at G2-M phase at 30 uM after 48 hrs by flow cytometry). Details: not given.
Assay type: functional
Summary of the method: as §2

Row | Structure (SMILES) | Activity [%]
14 | C=C1C(=O)O[C@H]2C[C@@]3(C)[C@H](OC(C)=O)CC[C@@](C)(O)[C@H]3[C@@H](OC(C)=O)[C@H]12 | 21.8
15 | COc1cc([C@@H]2c3cc4c(cc3[C@@H](O[C@@H]3O[C@@H]5CO[C@@H](C)O[C@H]5[C@H](O)[C@H]3O)[C@H]3COC(=O)[C@H]23)OCO4)cc(OC)c1O [ETOPOSIDE] | 2.6
16 | C=C1CC[C@@H](OC(C)=O)[C@]2(C)C[C@H](OC(C)=O)[C@H]3C(=C)C(=O)O[C@@H]3C12 (some centres not stated) | 18.5

The molecules below were run on HL-60 (assay: Effect on cell death in human HL-60 cells assessed as induction of procaspase 3 cleavage at 30 uM). Details: not given.
Assay type: functional, cell-based
Summary of the method: as §1

Row | Structure (SMILES) | Activity
17 | C=C1C(=O)O[C@H]2C[C@@]3(C)[C@H](OC(C)=O)CC[C@@](C)(O)[C@H]3[C@@H](OC(C)=O)[C@H]12 | Active
18 | C=C1CC[C@@H](OC(C)=O)[C@]2(C)C[C@H](OC(C)=O)[C@H]3C(=C)C(=O)O[C@@H]3C12 (some centres not stated) | Active

The molecules below were run on HL-60 (assay: Induction of apoptosis in human HL-60 cells assessed as fragmentated and condensed chromatin at 30 uM after 24 hrs by fluorescence microscopy). Details: not given.
Assay type: functional, cell-based
Summary of the method: as §3

Row | Structure (SMILES) | Activity
19 | C=C1C(=O)O[C@H]2C[C@@]3(C)[C@H](OC(C)=O)CC[C@@](C)(O)[C@H]3[C@@H](OC(C)=O)[C@H]12 | Active
20 | C=C1CC[C@@H](OC(C)=O)[C@]2(C)C[C@H](OC(C)=O)[C@H]3C(=C)C(=O)O[C@@H]3C12 (some centres not stated) | Active

These molecules were tested on HL-60 (assay: Cell cycle arrest in human HL-60 cells assessed as accumulation at S phase at 30 uM after 48 hrs by flow cytometry). Details: not given.
Assay type: functional
Summary of the method: as §2

Row | Structure (SMILES) | Activity [%]
21 | C=C1C(=O)O[C@H]2C[C@@]3(C)[C@H](OC(C)=O)CC[C@@](C)(O)[C@H]3[C@@H](OC(C)=O)[C@H]12 | 21.5
22 | COc1cc([C@@H]2c3cc4c(cc3[C@@H](O[C@@H]3O[C@@H]5CO[C@@H](C)O[C@H]5[C@H](O)[C@H]3O)[C@H]3COC(=O)[C@H]23)OCO4)cc(OC)c1O [ETOPOSIDE] | 17.1
23 | C=C1CC[C@@H](OC(C)=O)[C@]2(C)C[C@H](OC(C)=O)[C@H]3C(=C)C(=O)O[C@@H]3C12 (some centres not stated) | 22

These molecules were tested on U-937 (assay: Cytotoxicity against human U937 cells after 72 hrs by MTT assay). Details: U-937, 72 h.
Assay type: functional, cell-based
Summary of the method: (§4)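 Exponentially growing cells, 1 × 10^4 per well in RPMI 1640 with 10% FBS, treated with 0.3-100 µM for 72 h. DMSO at most 0.1% (v/v). Viability read by MTT reduction as absorbance at 570 nm and expressed as survival relative to control wells. IC50 obtained by curve fitting; means ± SE of three independent experiments, each in triplicate.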

Row | Structure (SMILES) | IC50 [µM]
24 | C=C1C(=O)O[C@H]2C[C@@]3(C)[C@H](OC(C)=O)CC[C@@](C)(O)[C@H]3[C@@H](OC(C)=O)[C@H]12 | 10.4
25 | COc1cc([C@@H]2c3cc4c(cc3[C@@H](O[C@@H]3O[C@@H]5CO[C@@H](C)O[C@H]5[C@H](O)[C@H]3O)[C@H]3COC(=O)[C@H]23)OCO4)cc(OC)c1O [ETOPOSIDE] | 0.92
26 | C=C1CC[C@@H](OC(C)=O)[C@]2(C)C[C@H](OC(C)=O)[C@H]3C(=C)C(=O)O[C@@H]3C12 (some centres not stated) | 9.2

These molecules were tested on HL-60 (assay: Effect on cell death in human HL-60 cells assessed as induction of procaspase 6 cleavage at 30 uM). Details: not given.
Assay type: functional, cell-based
Summary of the method: as §1

Row | Structure (SMILES) | Activity
27 | C=C1C(=O)O[C@H]2C[C@@]3(C)[C@H](OC(C)=O)CC[C@@](C)(O)[C@H]3[C@@H](OC(C)=O)[C@H]12 | Active
28 | C=C1CC[C@@H](OC(C)=O)[C@]2(C)C[C@H](OC(C)=O)[C@H]3C(=C)C(=O)O[C@@H]3C12 (some centres not stated) | Active

These molecules were tested on SK-MEL-1 (assay: Induction of apoptosis in human SK-MEL-1 cells assessed as fragmentated and condensed chromatin at 30 uM after 24 hrs by fluorescence microscopy). Details: not given.
Assay type: functional, cell-based
Summary of the method: as §3

Row | Structure (SMILES) | Activity
29 | C=C1C(=O)O[C@H]2C[C@@]3(C)[C@H](OC(C)=O)CC[C@@](C)(O)[C@H]3[C@@H](OC(C)=O)[C@H]12 | Active
30 | C=C1CC[C@@H](OC(C)=O)[C@]2(C)C[C@H](OC(C)=O)[C@H]3C(=C)C(=O)O[C@@H]3C12 (some centres not stated) | Active

The molecules below were run on SK-MEL-1 (assay: Cytotoxicity against human SK-MEL-1 cells after 72 hrs by MTT assay). Details: SK-MEL-1, 72 h.
Assay type: functional, cell-based
Summary of the method: as §4

Row | Structure (SMILES) | IC50 [µM]
31 | C=C1C(=O)O[C@H]2C[C@@]3(C)[C@H](OC(C)=O)CC[C@@](C)(O)[C@H]3[C@@H](OC(C)=O)[C@H]12 | 27.9
32 | COc1cc([C@@H]2c3cc4c(cc3[C@@H](O[C@@H]3O[C@@H]5CO[C@@H](C)O[C@H]5[C@H](O)[C@H]3O)[C@H]3COC(=O)[C@H]23)OCO4)cc(OC)c1O [ETOPOSIDE] | > 30
33 | C=C1CC[C@@H](OC(C)=O)[C@]2(C)C[C@H](OC(C)=O)[C@H]3C(=C)C(=O)O[C@@H]3C12 (some centres not stated) | 14.3

These molecules were tested on A549 (assay: Cytotoxicity against human A549 cells after 72 hrs by MTT assay). Details: A549, 72 h.
Assay type: functional, cell-based
Summary of the method: as §4

Row | Structure (SMILES) | IC50 [µM]
34 | C=C1C(=O)O[C@H]2C[C@@]3(C)[C@H](OC(C)=O)CC[C@@](C)(O)[C@H]3[C@@H](OC(C)=O)[C@H]12 | > 100
35 | COc1cc([C@@H]2c3cc4c(cc3[C@@H](O[C@@H]3O[C@@H]5CO[C@@H](C)O[C@H]5[C@H](O)[C@H]3O)[C@H]3COC(=O)[C@H]23)OCO4)cc(OC)c1O [ETOPOSIDE] | 5.9
36 | C=C1CC[C@@H](OC(C)=O)[C@]2(C)C[C@H](OC(C)=O)[C@H]3C(=C)C(=O)O[C@@H]3C12 (some centres not stated) | 72.4

What follows are molecules tested on HL-60 (assay: Cytotoxicity against human HL-60 cells after 72 hrs by MTT assay). Details: HL-60, 72 h.
Assay type: functional, cell-based
Summary of the method: as §4

Row | Structure (SMILES) | IC50 [µM]
37 | C=C1C(=O)O[C@H]2C[C@@]3(C)[C@H](OC(C)=O)CC[C@@](C)(O)[C@H]3[C@@H](OC(C)=O)[C@H]12 | 13.3
38 | COc1cc([C@@H]2c3cc4c(cc3[C@@H](O[C@@H]3O[C@@H]5CO[C@@H](C)O[C@H]5[C@H](O)[C@H]3O)[C@H]3COC(=O)[C@H]23)OCO4)cc(OC)c1O [ETOPOSIDE] | 0.25
39 | C=C1CC[C@@H](OC(C)=O)[C@]2(C)C[C@H](OC(C)=O)[C@H]3C(=C)C(=O)O[C@@H]3C12 (some centres not stated) | 9.4

Each molecule was assayed on HL-60 (assay: Cell cycle arrest in human HL-60 cells assessed as accumulation at sub G0/G1 phase at 30 uM after 48 hrs by flow cytometry). Details: not given.
Assay type: functional
Summary of the method: as §2

Row | Structure (SMILES) | Activity [%]
40 | C=C1C(=O)O[C@H]2C[C@@]3(C)[C@H](OC(C)=O)CC[C@@](C)(O)[C@H]3[C@@H](OC(C)=O)[C@H]12 | 11.8
41 | COc1cc([C@@H]2c3cc4c(cc3[C@@H](O[C@@H]3O[C@@H]5CO[C@@H](C)O[C@H]5[C@H](O)[C@H]3O)[C@H]3COC(=O)[C@H]23)OCO4)cc(OC)c1O [ETOPOSIDE] | 47.7
42 | C=C1CC[C@@H](OC(C)=O)[C@]2(C)C[C@H](OC(C)=O)[C@H]3C(=C)C(=O)O[C@@H]3C12 (some centres not stated) | 30
